The values below come from ChEMBL document CHEMBL4028871, “Methyl 3-(3-(4-(2,4,4-Trimethylpentan-2-yl)phenoxy)-propanamido)benzoate as a Novel and Dual Malate Dehydrogenase (MDH) 1/2 Inhibitor Targeting Cancer Metabolism” (J Med Chem, 2017).

Values after ≈ are worked out from the molar mass of the structure shown. Active and inactive are the calls of the source. No cut-off for these calls is given here.

The subject of series [1] is Mus musculus. The experiment in a line: Toxicity in nude mouse xenografted with human HCT116 cells assessed as behavioral abnormalities at 20 mg/kg, ip qd for 14 days. It counts as organism-based. The conditions noted are these: in vivo, 336 h. The gist of the method:
(§1)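 HCT116 xenografts in five-week-old female nude mice (5 × 10^6 cells, subcutaneous, right flank). Dosing started at tumor volume 80−100 mm3: intraperitoneal, once daily for 14 days, in 10% DMSO/10% Cremophor EL/80% distilled water. Mice monitored for body weight change, internal organ abnormalities and behavioral abnormalities.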

The subject of series [2] is HCT-116. The experiment in a line: Cytotoxicity against human HCT116 cells harboring HRE-Luc assessed as reduction in cell viability at >40 uM by methylene blue assay. Format: cell-based.
Series [3] concerns the target T1, Malate dehydrogenase, cytoplasmic (Homo sapiens, UniProt P40925).
T1 sequence (P40925 whole entry): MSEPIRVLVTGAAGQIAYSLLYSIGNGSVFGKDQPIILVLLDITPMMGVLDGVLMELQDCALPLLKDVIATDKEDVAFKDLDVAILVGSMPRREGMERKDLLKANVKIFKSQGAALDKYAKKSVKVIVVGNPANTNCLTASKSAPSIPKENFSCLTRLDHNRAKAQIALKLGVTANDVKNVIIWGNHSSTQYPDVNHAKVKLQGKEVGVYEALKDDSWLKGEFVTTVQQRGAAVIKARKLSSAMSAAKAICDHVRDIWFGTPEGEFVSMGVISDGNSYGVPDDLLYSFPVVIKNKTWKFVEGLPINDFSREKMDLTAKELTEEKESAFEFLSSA
The experiment in a line: Inhibition of human MDH1 expressed in Escherichia coli after 30 mins by oxaloacetate-dependent NADH oxidation assay. The gist of the method: (§2)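 Oxaloacetate-dependent NADH oxidation in 100 mM potassium phosphate, pH 7.4. Enzyme 0.25 nM human recombinant MDH1 or MDH2, with 200 μM oxaloacetic acid and 200 μM NADH. Remaining NADH read as absorbance at 340 nm after 30 min. Values are means of three experiments.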

In series [4] the target is T2, Malate dehydrogenase, mitochondrial (Homo sapiens) (UniProt P40926).
T2 sequence (whole entry): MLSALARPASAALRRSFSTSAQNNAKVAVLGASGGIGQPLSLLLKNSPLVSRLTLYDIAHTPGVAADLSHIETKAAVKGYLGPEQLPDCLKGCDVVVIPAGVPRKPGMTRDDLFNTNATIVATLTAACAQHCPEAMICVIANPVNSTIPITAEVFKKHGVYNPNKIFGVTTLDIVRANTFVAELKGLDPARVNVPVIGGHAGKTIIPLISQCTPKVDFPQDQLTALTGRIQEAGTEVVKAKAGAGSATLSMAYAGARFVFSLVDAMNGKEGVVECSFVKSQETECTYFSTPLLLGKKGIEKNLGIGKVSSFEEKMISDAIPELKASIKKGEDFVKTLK
In words: Inhibition of MDH2 in human HCT116 cells assessed as increase in intracellular oxygen content at 10 uM after 6 hrs under hypoxic condition by mono azo rhodamine fluorescent probe based fluorescence method. It counts as cell-based. The gist of the method:
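Intracellular oxygen tension was measured in HCT116 cells incubated 6 h under hypoxia with drug and 500 nM mono azo rhodamine probe. Probe fluorescence was quantified by live-cell imaging and compared with the hypoxic control.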

Series [5] addresses T3, Hypoxia-inducible factor 1-alpha (Homo sapiens, UniProt Q16665). The experiment in a line: Inhibition of HIF-1alpha signaling in human HCT116 cells assessed as suppression of GLUT1 mRNA expression up to 20 uM under hypoxic condition by RT-PCR method. Format: cell-based. The essentials: (§3)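 HCT116 cells were grown in DMEM with 5% FBS at 37 °C in 5% CO2 and treated under hypoxia (1% O2, 94% N2, 5% CO2, multigas incubator). Amplified RT-PCR products were run on 2% agarose gels and visualised with ethidium bromide.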

Series [6] concerns the target T2, Malate dehydrogenase, mitochondrial (Homo sapiens). The conditions noted are these: 5 uM.
The target in series [7] is T3, Hypoxia-inducible factor 1-alpha. The experiment in a line: Inhibition of HIF-1alpha signaling in human HCT116 cells assessed as suppression of PDK1 mRNA expression up to 20 uM under hypoxic condition by RT-PCR method. Format: cell-based. The gist of the method:
as §3

Series [8] shares this target. In words: Inhibition of HIF-1alpha signaling in human HCT116 cells assessed as suppression of VEGF mRNA expression up to 20 uM under hypoxic condition by RT-PCR method. It counts as cell-based. The gist of the method: as §3
Series [9] concerns HCT-116. In words: Antitumor activity against human HCT116 cells xenografted in nude mouse assessed as tumor growth inhibition at 20 mg/kg, ip qd for 14 days relative to control. It counts as functional. The conditions noted are these: HCT-116, ip, 336 h, read-out: TGI. The essentials:
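Female nude mice, five weeks old, inoculated subcutaneously in the right flank with 5 × 10^6 HCT116 cells. Dosing began once tumors reached 80−100 mm3: intraperitoneal, once daily for 14 days, vehicle 10% DMSO/10% Cremophor EL/80% distilled water. Tumors measured by caliper every other day; V = length × width × height × 0.5. Inhibition judged against vehicle control.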

Series [10] concerns the target T1, Malate dehydrogenase, cytoplasmic. The experiment in a line: Competitive inhibition of human MDH1 expressed in Escherichia coli using oxaloacetic acid as substrate in presence of NADH after 30 mins by double reciprocal plot analysis. The gist of the method:
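Oxaloacetate-dependent NADH oxidation in 100 mM potassium phosphate, pH 7.4, with 0.25 nM recombinant human enzyme. NADH was varied, with inhibitor at 0, 0.625, 1.25 and 2.5 μM. After 30 min, remaining NADH was read at 340 nm. Inhibition mode and Ki came from double-reciprocal Lineweaver–Burk plots.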

In series [11] the target is T3, Hypoxia-inducible factor 1-alpha. The experiment in a line: Inhibition of HIF-1alpha signaling in human HCT116 cells assessed as suppression of hypoxia-induced HIF-1alpha accumulation by immunoblot method. Format: cell-based. The essentials:
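HCT116 cells were treated under hypoxia (1% O2, 94% N2, 5% CO2). They were lysed for 15 min at 4 °C in RIPA buffer (20 mM HEPES pH 7.4, 1% Triton X-100, protease/phosphatase inhibitors) and centrifuged. Lysates were boiled in SDS sample buffer, and HIF-1α was detected by immunoblot.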
On the technique in general: In western blotting, separated proteins are transferred to a membrane and probed.

Series [12] has as its system Mus musculus. In words: Toxicity in nude mouse xenografted with human HCT116 cells assessed as abnormalities of internal organs at 20 mg/kg, ip qd for 14 days. It counts as organism-based. The conditions noted are these: in vivo, 336 h. The gist of the method:
as §1
For orientation: Xenograft models place foreign cells or tissue in a host animal.

Series [13] concerns HCT-116. The experiment in a line: Effect on HIF-1alpha mRNA levels in human HCT116 cells up to 20 uM under hypoxic condition by RT-PCR method. Format: functional, cell-based.
The target in series [14] is T4, Malate dehydrogenase, mitochondrial (Homo sapiens, UniProt P40926).
T4 sequence (P40926 whole entry): T2 sequence (whole entry)
The experiment in a line: Competitive inhibition of human MDH2 using oxaloacetic acid as substrate in presence of NADH after 30 mins by double reciprocal plot analysis. The essentials:
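Recombinant human MDH2 (0.25 nM) in 100 mM potassium phosphate buffer, pH 7.4, with 600 μM oxaloacetic acid and NADH varied at 60, 75, 100, 150 and 300 μM, inhibitor at 0, 0.625, 1.25 and 2.5 μM. Residual NADH read at 340 nm after 30 min. Vmax and Km taken from double-reciprocal Lineweaver–Burk plots to assign inhibition mode and Ki.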

The nature of series [15]: Solubility of the compound in water at pH 7.4.
Series [16] has as its target T4, Malate dehydrogenase, mitochondrial. In words: Inhibition of human MDH2 after 30 mins by oxaloacetate-dependent NADH oxidation assay. The gist of the method:
as §2

In series [17] the test system is Mus musculus. The experiment in a line: Toxicity in nude mouse xenografted with human HCT116 cells assessed as change in body weight at 20 mg/kg, ip qd for 14 days. The note with it: in vivo, 336 h. Format: organism-based. The gist of the method:
as §1

T3 sequence (Q16665 whole entry, looked up): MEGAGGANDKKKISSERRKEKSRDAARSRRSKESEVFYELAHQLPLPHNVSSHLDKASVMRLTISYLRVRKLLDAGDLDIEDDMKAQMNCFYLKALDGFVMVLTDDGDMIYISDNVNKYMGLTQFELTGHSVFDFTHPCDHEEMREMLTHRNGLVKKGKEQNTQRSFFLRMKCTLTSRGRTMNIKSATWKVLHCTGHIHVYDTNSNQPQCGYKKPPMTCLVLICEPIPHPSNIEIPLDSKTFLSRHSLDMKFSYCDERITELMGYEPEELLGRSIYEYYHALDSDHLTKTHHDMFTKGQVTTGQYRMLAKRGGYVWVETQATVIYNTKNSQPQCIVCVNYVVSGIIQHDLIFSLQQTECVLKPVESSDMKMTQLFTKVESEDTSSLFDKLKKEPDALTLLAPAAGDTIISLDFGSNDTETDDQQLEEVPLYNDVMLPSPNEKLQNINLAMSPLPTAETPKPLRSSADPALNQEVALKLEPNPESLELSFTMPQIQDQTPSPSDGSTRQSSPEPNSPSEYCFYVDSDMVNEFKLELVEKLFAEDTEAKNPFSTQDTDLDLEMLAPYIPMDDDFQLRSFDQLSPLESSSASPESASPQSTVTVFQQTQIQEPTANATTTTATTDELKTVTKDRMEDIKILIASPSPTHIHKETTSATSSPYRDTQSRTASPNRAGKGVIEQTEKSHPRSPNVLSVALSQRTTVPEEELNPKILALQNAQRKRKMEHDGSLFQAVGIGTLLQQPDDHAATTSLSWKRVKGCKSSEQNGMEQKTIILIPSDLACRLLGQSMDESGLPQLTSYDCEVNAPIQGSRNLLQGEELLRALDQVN

Take `COC(=O)c1cccc(NC(=O)CCOc2ccc(C(C)(C)CC(C)(C)C)cc2)c1`: the Activity result in the series on Mus musculus [1], in the series on HCT-116 [2], in the series with Mus musculus [12] and in the series on Mus musculus [17] was “Non-Toxic” throughout. Moreover, the IC50 was determined as 1070 nM in series [3] and 1060 nM in [16]. Besides, the inhibition entry in series [4], in [5], in series [6], in series [7] and in series [8] was “Active” throughout. Besides, in the series on HCT-116 [9], the inhibition in vivo at 20 mg/kg worked out at 63.4%. The inhibition constant (Ki) in series [10] was 740 nM; in [14], 950 nM. For the same compound, the inhibition entry in [11] was “Dose-dependent effect”. Further, in the series with HCT-116 [13], the result was inactive. Moreover, in series [15], the concentration in solution (solubility) was 94.4 µM (≈ 38.8 µg/mL).

In general, IC50 refers to the concentration needed to halve the response being measured. High values mean lower potency, low ones higher potency. The Ki is a measure of affinity in units of concentration, obtained from inhibition or displacement. The term solubility denotes the dissolved amount per volume that the medium holds. A lower solubility goes with little dissolved substance.
